Only some compounds are listed: those with a hit (about 9.8% of all), similar ones and a draw of the others.
Calpain2 inh: inhibitors of pig calpain II, primary screen, biochemical, fluorogenic peptide substrate, 1536-well | inhibition, % at 16 µM | 220,000 compounds, 0.37% hits | purified calpain II, 30 min;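 active = inhibition above about 50%, limit read from the data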
L major viab: Leishmania major promastigote growth inhibition, primary screen; inhibition, % at 10 µM; AID 1063, 2008; Leishmania major promastigotes, resazurin fluorescence viability; 200,000 compounds, 9% hits; in the data active = inhibition above about 50%;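 note: promastigotes grown with compound for 44 hours at 28 °C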
Rad51 HR inh: human RAD51 strand exchange inhibitors, primary screen, biochemical, fluorescence | inhibition, % at 10 µM | DNA repair protein RAD51 homolog 1 (Homo sapiens), Q06609 | hRad51 DNA strand exchange, fluorescence dequenching | AID 1385, 2008 | 200,000 compounds, 0.085% hits;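 active = inhibition above 40% at the single screening dose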;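 note: 0% = DMSO control wells and 100% = blanks with heterologous ssDNA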
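Material: hRad51 filaments on single-stranded DNA; Reagent: Donor/quencher-labelled 47-bp dsDNA substrate; Compound: 10 µM final, single point; Schedule: 37 °C 15-min filament assembly, 30-min compound preincubation, 15-min exchange; Technique: FRET fluorescence, excitation 485 nm, emission 520 nm; Benchmarks: control wells and blank wells on each plate.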
WT yeast gro inh: growth inhibition of WT strain, primary screen, mitochondrial fusion inhibitor project, WT and mutant strains, chemical genetic; mitochondrial fusion phenotypic screen; inhibition, % at 10 µM; 190,000 compounds, 2.1% hits; AID 1362, 2008; in the data active = inhibition above about 58%; tested in S. cerevisiae
PMI act: activators of human PMI, primary screen, biochemical, fluorescence intensity, near-Km mannose 6-phosphate. purified human PMI, coupled resazurin fluorescence, 20 min; active compounds read high; 1 = vehicle control, 0 substrate-free wells. AID 1214, 2008. 190,000 compounds, 0.005% hits. activation factor at 20 µM;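 active = activation factor of 2 or more at 20 µM, relative to plate controls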
Target sequence (P34949 whole entry, looked up): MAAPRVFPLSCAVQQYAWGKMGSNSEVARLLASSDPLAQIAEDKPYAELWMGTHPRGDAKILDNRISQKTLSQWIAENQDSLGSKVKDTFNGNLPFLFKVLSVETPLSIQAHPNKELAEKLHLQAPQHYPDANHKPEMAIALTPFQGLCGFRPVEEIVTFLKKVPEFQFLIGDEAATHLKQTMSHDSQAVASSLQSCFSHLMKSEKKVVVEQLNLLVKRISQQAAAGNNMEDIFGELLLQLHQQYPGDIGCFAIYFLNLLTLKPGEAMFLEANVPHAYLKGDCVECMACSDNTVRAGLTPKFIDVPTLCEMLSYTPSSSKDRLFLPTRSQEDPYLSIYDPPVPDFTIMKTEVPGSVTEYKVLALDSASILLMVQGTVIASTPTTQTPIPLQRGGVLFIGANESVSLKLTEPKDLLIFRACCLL
PMI act hi M6P: human PMI activators, high substrate, primary screen, biochemical, fluorescence intensity, near-saturating mannose 6-phosphate. coupled PMI enzyme assay, resazurin fluorescence, 20 min; active compounds read high; 1 = untreated enzyme, 0 = substrate-free blank. 190,000 compounds, 0.34% hits. Mannose-6-phosphate isomerase (Homo sapiens), P34949. activation factor at 20 µM. AID 1216, 2008;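 active = activation factor of 2 or more at 20 µM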
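Test system: human phosphomannose isomerase with PGI, G6PDH, diaphorase coupling enzymes; Amount: PMI at 15 ng/mL final; Reagent: Mannose-6-phosphate 1.0 mM (near-saturating) plus 0.22 mM NADP+; Timing: 20 min, room temperature; Technique: resorufin fluorescence at Ex 544/Em 590 nm; Dosing: 20 µM single dose.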
Numbers without * were called inactive; i = inactive; . = no result shown.

SMILES	Calpain2 inh	L major viab	Rad51 HR inh	WT yeast gro inh	PMI act	PMI act hi M6P
COc1ccccc1NC(=O)C(C)N1CCN(C/C=C/c2ccccc2)CC1 (centres undefined)	-23.2	84.1*	3.7	10.8	1	1
C=CCN1C2CCCC1CC(NC(=O)Nc1cc(C)cc(C)c1)C2 (centres undefined)	16.5	6.0	.	-18.6	0.9	1
COc1cccc(CNc2ccc(F)c([N+](=O)[O-])c2)c1O	83.6*	0.2	-9.8	-0.9	0.9	0.9
O=c1[nH][nH]c(-c2ccccc2O)c1C(C[N+](=O)[O-])c1ccc(Cl)cc1Cl (centres undefined)	-41.3	97.7*	-61.1	-2.1	1	1
Cc1ccccc1SCCNC(=O)c1ccccc1Br	-6.8	-4.2	7.7	12.3	1	1
COc1ccccc1NS(=O)(=O)c1cc(NC(=O)c2cccs2)ccc1N1CCOCC1	-20.0	.	3.9	.	.	.
C/C(=N\N(Cc1ccccc1)c1ccccc1)c1ccncc1	-2.6	35.4	2.4	39.3	1.5	1.5
Cc1ccc(S(=O)(=O)Nc2cccc3ncccc23)s1	-48.0	100.2*	-2.8	71.0*	0.6	0.5
COc1ccc(C)cc1NC(=O)NCc1ccc(F)cc1	7.8	0.7	17.7	2.9	1	1
CCc1ccc(NC(=S)NC2CC3CCC(C2)N3Cc2ccco2)cc1 (centres undefined)	-2.4	94.1*	1.2	-2.0	0.9	0.8
COC(=O)c1cccc(NC(=O)Nc2ccc(Cl)c(Cl)c2)c1	26.1	87.1*	6.2	23.1	0.9	0.9
COC(=O)[C@@H]1[C@@H](C#N)C2(c3ccccc3-c3ccccc32)N(c2ccc(Cl)cc2)N1C#N	-10.9	-1.5	-6.4	73.6*	1	1
O=C(NC1CCN(Cc2ccccc2)CC1)c1ccc2c(c1)OCCCO2	13.8	.	15.6	.	.	.
CSC1=C(C#N)C(c2sccc2C)CC(=O)N1 (centres undefined)	-17.4	-3.4	.	-7.5	1	0.8
Cn1c(SCc2ccccn2)nnc1-c1ccccc1	-33.3	-7.1	-2.8	-4.4	1	1
COc1cc(OC)c(OC)cc1CNCCSc1nnnn1C	-21.7	1.1	1.3	0.2	1	0.8
Cc1c(Cl)cccc1NC(=S)/C(=C(\[O-])c1ccc(Cl)s1)[n+]1ccccc1	5.4	63.6*	2.6	25.0	0.9	0.8
CCNc1ccc(C(=O)OCC(=O)c2cc(C)n(Cc3ccc4c(c3)OCO4)c2C)cc1[N+](=O)[O-]	-38.5	66.7*	4.3	-15.3	1	1
CCOCCN1CCN(c2c(CC)c(C)nc3cc(-c4cc(OC)cc(OC)c4)nn23)CC1	-33.9	72.2*	-7.1	35.1	1	1
COc1ccc(NC(=O)CC2C(=O)N(CCc3ccccc3)C(=S)N2Cc2cccnc2)cc1 (centres undefined)	-9.9	84.9*	3.4	3.1	0.9	1.1
O=S(=O)(NC1c2cccc3cccc(c23)C1Sc1ncccn1)c1ccc(Cl)cc1 (centres undefined)	-13.6	83.2*	-14.9	28.2	0.9	0.9
CCCCNC(=S)N/N=C/c1cc(C)ccc1C	16.3	-3.6	.	66.5*	0.8	0.8
COc1cc2c(cc1OC)N1C(=O)CC(OCC(=O)O)C3C4CC5(CCN5C(=O)C4=O)C2C31 (centres undefined)	-5.2	-4.5	.	5.2	.	.
C=CCOc1c(OC)cc(/C=N/Nc2cccc(C(=O)O)c2)c(Br)c1Br	18.2	-7.2	-8.0	-7.8	1.6	2.4*
S=C(Nc1cccc(Cl)c1)NC1CC2CCCC(C1)N2C1CCCC1 (centres undefined)	-4.6	72.9*	-3.2	-6.9	0.9	1
SMILES	Calpain2 inh	L major viab	Rad51 HR inh	WT yeast gro inh	PMI act	PMI act hi M6P
Cc1noc(C)c1S(=O)(=O)N(CCc1ccccc1)Cc1ccccc1	14.2	11.2	-2.3	69.7*	0.9	0.9
O=S(=O)(c1ccc(Oc2ccc(Cl)cc2)c(S(=O)(=O)N2CCCCC2)c1)N1CCCCC1	43.5	1.5	0.5	11.7	1	0.9
Cc1nc2ccccn2c1C(=O)N/N=C/c1ccc([N+](=O)[O-])o1	-74.7	100.0*	-23.1	-5.0	1.2	0.7
O=C1CCCC2=C1C(c1ccc(Cl)cc1)N1C(=O)CCSC1=N2 (centres undefined)	-24.1	-2.3	5.9	-14.6	0.9	0.9
CCc1cccc(CC)c1NC(=O)CN1C2CCCC1CC(NC(=O)Nc1cccc(OC)c1)C2 (centres undefined)	42.0	16.4	0.5	7.0	0.8	0.8
COc1ccc(C(=O)Cn2c(Cl)nc3c2c(=O)n(C)c(=O)n3C)cc1	-15.6	.	-3.0	.	.	.
OC(COc1ccc2ccccc2c1)Cn1ccnc1 (centres undefined)	30.4	97.9*	-4.5	-1.3	1	1.1
COCCCn1c(=NC(=O)c2ccncc2)c(C#N)cc2c(=O)n3cccc(C)c3nc21	i	19.7	1.7	10.9	1	1.3
COc1ccc2[nH]c(=O)c(CN(Cc3cccs3)Cc3nnnn3C(C)(C)C)cc2c1	-108.8	99.5*	3.4	-2.7	0.8	0.8
COc1ccc2cc3cc(C(=O)Nc4ccccc4N4CCN(C)CC4)oc3nc2c1	-40.6	99.5*	-0.8	19.2	1.1	1
CCNC(=S)N(Cc1ccco1)Cc1cc2cc3c(cc2[nH]c1=O)OCCO3	-39.0	10.8	-5.6	-10.7	0.8	1
CCc1nn(C(C)C(=O)Nc2cccc(C)c2C)c(=O)c2cc3occc3n12 (centres undefined)	-18.7	0.3	-5.9	-7.3	0.9	0.9
O=C(CSc1nnc(COc2ccc(Cl)cc2)o1)N1c2ccccc2CCc2ccccc21	21.4	67.5*	-15.9	1.0	0.9	0.9
Cc1cccc(C(=O)NCCc2ccc(S(N)(=O)=O)cc2)c1[N+](=O)[O-]	2.5	87.4*	-0.5	-0.9	1.2	1.1
CCCCCC(=O)N/N=C/c1ccc([N+](=O)[O-])o1	-3.6	84.8*	3.8	1.2	1.1	0.8
CSc1ccccc1C(=O)C1CCCN(S(=O)(=O)N(C)C)C1 (centres undefined)	24.4	88.7*	-0.8	5.8	1.1	1.1
CCC(=O)NC(c1cccc([N+](=O)[O-])c1)c1c(O)ccc2ccccc12 (centres undefined)	-31.2	6.3	-0.7	1.8	0.9	0.7
CC1(NC(=S)Nc2ccccc2)CCS(=O)(=O)C1 (centres undefined)	-10.4	.	1.3	.	.	.
CCN1CCN(CCOCCOc2ccccc2-c2ccccc2)CC1	22.4	92.5*	.	11.6	1	1
CCCCCCCCCCC(=O)NNC(=O)c1c(O)c2ccccc2n(CC)c1=O	-96.9	6.7	2.3	-9.0	1.1	1.2
COc1ccc([N+](=O)[O-])cc1N(CC(=O)N1CCCC1)S(C)(=O)=O	-12.2	-9.1	-9.4	6.8	1	1
